Experimental data: ChEMBL document CHEMBL1154820, “Synthesis, characterization and structure-activity relationship of novel N-phosphorylated E,E-3,5-bis(thienylidene)piperid-4-ones” (Eur J Med Chem, 2010)

Assays:
[1] = tested on: SK-OV-3; assay: Cytotoxicity against human Scov3 cells after 72 hrs by MTT assay; type: functional, cell-based
Outline: (§1)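 Cells kept in RPMI-1640 with 10% FBS, 2 mM L-glutamine and gentamicin; seeded at 1×10⁴ cells/well, attached overnight at 37 °C, 5% CO₂. Compounds dissolved in DMSO, diluted into FBS-free medium, tested at […], 10⁻⁵, 10⁻⁶, 10⁻⁷ M in triplicate for 72 h. MTT (5 mg/ml) added for 3 h at 37 °C, formazan dissolved in DMSO, OD read at 590 nm; viability loss versus untreated controls, IC50 read graphically; melphalan as positive control.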

[2] = Cytotoxicity against human Caov3 cells after 72 hrs by MTT assay; type: functional, cell-based, Caov-3; outline: as §1
[3] = tested on: A549; assay: Cytotoxicity against human A549 cells after 72 hrs by MTT assay; type: functional, cell-based; outline: as §1
[4] = Homo sapiens, SK-OV-3, 72 h, read-out: IC50
[5] = Homo sapiens, Caov-3, 72 h, read-out: IC50
[6] = Homo sapiens, A549, 72 h, read-out: IC50

| SMILES | IC50 [1, 4] [µM] | IC50 [2, 5] [µM] | IC50 [3, 6] [µM] | IC50 ([2]; caov-3) | IC50 ([1]; sk-ov-3) | IC50 ([3]; a549) |
| --- | --- | --- | --- | --- | --- | --- |
| CCOP(=O)(CCN1C/C(=C\c2cccs2)C(=O)/C(=C/c2cccs2)C1)OCC | 64 | 70 | 35 | – | – | – |
| CN1C/C(=C\c2cccs2)C(=O)/C(=C/c2cccs2)C1 | 85 | – | 80 | Non-toxic | – | – |
| O=C1/C(=C/c2cccs2)CNC/C1=C\c1cccs1 | – | – | – | Non-toxic | Non-toxic | Non-toxic |
| CCOP(=O)(OCC)N1C/C(=C\c2cccs2)C(=O)/C(=C/c2cccs2)C1 | 30 | 26 | 27 | – | – | – |
| N[C@@H](Cc1ccc(N(CCCl)CCCl)cc1)C(=O)O [MELPHALAN] | – | 50 | – | – | – | – |
| CN1C/C(=C/c2cccs2)C(=O)/C(=C/c2cccs2)C1 | – | – | – | Non-toxic | Non-toxic | Non-toxic |
| O=C1/C(=C/c2cccs2)CN(P(=O)(Oc2ccccc2)Oc2ccccc2)C/C1=C\c1cccs1 | 60 | 44 | 35 | – | – | – |
| CCOP(=O)(CCCN1C/C(=C\c2cccs2)C(=O)/C(=C/c2cccs2)C1)OCC | 40 | 40 | 30 | – | – | – |
| CCOP(=O)(CN1C/C(=C\c2cccs2)C(=O)/C(=C/c2cccs2)C1)OCC | 38 | 20 | 15 | – | – | – |
